Among the data in the array DNA melting data of Ke et al. (doi:10.1101/2024.01.08.574731) are folding enthalpy and Tm values, retold here.

Series [1] in a line: folding enthalpy; higher = less favourable; fluorescence melt of hairpins on a sequencing array, two-state fit. To be noted: sodium 0.088 M. The procedure, abridged: (§1)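 Melting temperature and folding enthalpy were derived from bootstrapped two-state fits. The fitted temperatures were raised by 9.35 °C to agree with UV melts, and four replicates were combined by inverse variance. The underlying data were Cy3 fluorescence images of library hairpins, with annealed Cy3 and quencher oligos, on a sequenced MiSeq flow cell in 50 mM Na-HEPES pH 8.0, 25 mM NaCl, taken in 2.5 °C steps up to 60 °C, normalised to pre-quench Cy3 and to control constructs.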

Series [2] can be described thus: melting temperature; fluorescence melt of hairpins on a sequencing array, two-state fit, raised by 9.35 °C to match UV melts. As to conditions: sodium 0.088 M. A digest of the protocol: as §1

As for GATCTCCCGCGAGATC ((((((....)))))), the folding enthalpy in series [1] was -32.3 kcal/mol. Besides, the Tm in series [2] amounted to 52.7 °C.

Take GATCTCCCGTGAGATC ((((((....)))))): the folding enthalpy in series [1] is -35.4 kcal/mol. Further, in series [2], the Tm stood at 52.5 °C.

As for GATCTCCGAAAGGATATC (((.(((....))).))), in series [1], the folding enthalpy is -31.9 kcal/mol. In series [2], the Tm worked out at 39.3 °C.

Consider GATCTCCGAGGAGATC ((((((....)))))), for which the folding enthalpy in series [1] was -37.8 kcal/mol. Also, the Tm in series [2] worked out at 60.4 °C.

On to GATCTCCGCTGAGATC ((((((....)))))), for which the folding enthalpy in series [1] is -32.5 kcal/mol. For the same sequence, the Tm in series [2] amounted to 53.1 °C.

Take GATCTCCGGTGAGATC ((((((....)))))): the folding enthalpy in series [1] was -35.5 kcal/mol. The Tm in series [2] was found to be 52 °C.

On to GATCTCCTGGAGATC ((((((...)))))), for which the folding enthalpy in series [1] is -37.3 kcal/mol. The Tm in series [2] stood at 53.2 °C.

For the sequence GATCTCCTTGAGATC ((((((...)))))), the folding enthalpy in series [1] was -40.6 kcal/mol. Also, in series [2], the Tm was determined as 54.4 °C.

With GATCTCGACAGAGATC ((((((....)))))), the folding enthalpy in series [1] is -41.9 kcal/mol. Besides, in series [2], the Tm was 66.8 °C.

On to GATCTCGAGGGAGATC ((((((....)))))), for which, in series [1], the folding enthalpy is -19.9 kcal/mol. Moreover, the Tm in series [2] turned out to be 51.7 °C.

With GATCTCGCACGAGATC ((((((....)))))), the folding enthalpy in series [1] was -44.6 kcal/mol. Further, in series [2], the Tm was 61 °C.

As to GATCTCGCCGAGATC ((((((...)))))), in series [1], the folding enthalpy was -37 kcal/mol. The Tm in series [2] came to 55.2 °C.

In the case of GATCTCGCGAAAGCGATC (((..(((....)))))), the folding enthalpy in series [1] is -5.91 kcal/mol. In series [2], the Tm was 28.1 °C.

Regarding GATCTCGGCGAGATC ((((((...)))))), the folding enthalpy in series [1] was -35.8 kcal/mol. Also, in series [2], the Tm is 59.6 °C.

Turning to GATCTCGGGCGAGATC ((((((....)))))), the folding enthalpy in series [1] was -30.4 kcal/mol. The Tm in series [2] amounted to 55.2 °C.

As for GATCTCTAAAGAGATC ((((((....)))))), the folding enthalpy in series [1] is -33.4 kcal/mol. Also, in series [2], the Tm is 51.4 °C.

With GATCTCTACTGAGATC ((((((....)))))), the folding enthalpy in series [1] is -41.6 kcal/mol. Also, the Tm in series [2] came to 53.2 °C.

Regarding GATCTCTAGCGAGATC ((((((....)))))), in series [1], the folding enthalpy is -23.1 kcal/mol. Further, the Tm in series [2] stood at 49.9 °C.

Turning to GATCTCTATTGAGATC ((((((....)))))), the folding enthalpy in series [1] was -39.1 kcal/mol. For the same sequence, the Tm in series [2] is 53 °C.

Consider GATCTCTCCTGAGATC ((((((....)))))), for which the folding enthalpy in series [1] is -39.3 kcal/mol. In series [2], the Tm amounted to 55 °C.

With GATCTCTCTCGAGATC ((((((....)))))), in series [1], the folding enthalpy is -37.2 kcal/mol. Besides, the Tm in series [2] turned out to be 52 °C.

Take GATCTCTGCGAGATC ((((((...)))))): in series [1], the folding enthalpy is -19.3 kcal/mol. Further, the Tm in series [2] was determined as 52.8 °C.

For GATCTCTGCTGAGATC ((((((....)))))), the folding enthalpy in series [1] is -45.9 kcal/mol. In addition, the Tm in series [2] came to 53.7 °C.

With GATCTCTTCCGAGATC ((((((....)))))), the folding enthalpy in series [1] was -37 kcal/mol. Further, in series [2], the Tm came to 52.3 °C.

For GATCTCTTCGAGATC ((((((...)))))), in series [1], the folding enthalpy was -36.9 kcal/mol. In series [2], the Tm came to 55.4 °C.

As for GATCTGAAAAGATC (((((....))))), in series [1], the folding enthalpy was -28.2 kcal/mol. Also, the Tm in series [2] turned out to be 45.6 °C.

For the sequence GATCTGAAATCAGATC ((((((....)))))), in series [1], the folding enthalpy was -36.1 kcal/mol. For the same sequence, the Tm in series [2] is 45.1 °C.

For the sequence GATCTGAACACAGATC ((((((....)))))), the folding enthalpy in series [1] is -34.7 kcal/mol. In series [2], the Tm turned out to be 48.4 °C.

In the case of GATCTGAATTCAGATC ((((((....)))))), the folding enthalpy in series [1] is -41.6 kcal/mol. Also, the Tm in series [2] was determined as 50.2 °C.

As for GATCTGACCCCAGATC ((((((....)))))), in series [1], the folding enthalpy is -34.3 kcal/mol. Further, the Tm in series [2] is 45.8 °C.

On to GATCTGACCGCAGATC ((((((....)))))), for which the folding enthalpy in series [1] is -27.4 kcal/mol. The Tm in series [2] was found to be 48 °C.

Regarding GATCTGACGGCAGATC ((((((....)))))), in series [1], the folding enthalpy is -49.4 kcal/mol. The Tm in series [2] is 51.4 °C.

For GATCTGACTCAGATC ((((((...)))))), the folding enthalpy in series [1] was -33.7 kcal/mol. In addition, the Tm in series [2] amounted to 46.8 °C.

Consider GATCTGAGACAGATC ((((((...)))))), for which the folding enthalpy in series [1] was -42.3 kcal/mol. Besides, the Tm in series [2] was 46.8 °C.

As for GATCTGAGGCCAGATC ((((((....)))))), in series [1], the folding enthalpy is -35.8 kcal/mol. Besides, in series [2], the Tm stood at 47.1 °C.

Consider GATCTGAGTCAGATC ((((((...)))))), for which the folding enthalpy in series [1] is -36.5 kcal/mol. The Tm in series [2] came out at 47.5 °C.

For GATCTGATATCAGATC ((((((....)))))), the folding enthalpy in series [1] was -40.1 kcal/mol. Besides, the Tm in series [2] turned out to be 51 °C.

With GATCTGATGCAGATC ((((((...)))))), the folding enthalpy in series [1] is -34.5 kcal/mol. Besides, the Tm in series [2] turned out to be 48 °C.
